Experimental data taken from ChEMBL document CHEMBL5136969, “A niclosamide-tobramycin hybrid adjuvant potentiates cefiderocol against P. aeruginosa” (2021).

Legend:
[1] = tested on: Pseudomonas aeruginosa; test: Potentiation of ceftazidime-induced antibiotic activity against Pseudomonas aeruginosa PAO1 assessed as MIC fold reduction at 8 ug/ml after 18 hrs by microbroth dilution method; assay type: functional; settings: dose 8 µg/ml
Procedure, shortened: (§1)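 Adjuvant held at a fixed 8 μg/mL while the antibiotic was 2-fold serially diluted in Mueller-Hinton broth (MHB), per CLSI microbroth dilution. Overnight cultures were adjusted in saline to 0.5 McFarland, then diluted 1:50 in MHB to about 5 × 10^5 CFU/mL final, and incubated 18 h at 37 °C. MIC was the lowest concentration with no visible turbidity, confirmed at 590 nm. Fold potentiation = MIC alone / MIC with adjuvant.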

[2] = tested on: Acinetobacter baumannii; test: Potentiation of cefotaxime-induced antibiotic activity against Acinetobacter baumannii ATCC 17978 assessed as MIC fold reduction at 8 ug/ml after 18 hrs by microbroth dilution method; assay type: functional; settings: dose 8 µg/ml
Procedure, shortened: (§2)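 Initial screen in MHB using a fixed 8 μg mL−1 of adjuvant combined with each antibiotic under 2-fold dilution. Broth microdilution used about 5 × 10^5 CFU/mL at 37 °C for 18 h, with visible turbidity read and confirmed at 590 nm. Fold-potentiation = antibiotic MIC alone ÷ antibiotic MIC with adjuvant.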

[3] = tested on: Acinetobacter baumannii; test: Potentiation of colistin-induced antibiotic activity against Acinetobacter baumannii ATCC 17978 assessed as MIC fold reduction at 8 ug/ml after 18 hrs by microbroth dilution method; assay type: functional; settings: dose 8 µg/ml; procedure, shortened: as §1
[4] = tested on: Pseudomonas aeruginosa; test: Potentiation of doxycycline-induced antibiotic activity against Pseudomonas aeruginosa PAO1 assessed as MIC fold reduction at 8 ug/ml after 18 hrs by microbroth dilution method; assay type: functional; settings: dose 8 µg/ml; procedure, shortened: as §1
[5] = tested on: Pseudomonas aeruginosa; test: Antibacterial activity against MDR clinical isolate Pseudomonas aeruginosa PA101885 assessed as reduction in bacterial growth after 18 hrs by microbroth dilution method; assay type: functional
Procedure, shortened: (§3)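 CLSI broth microdilution. Overnight cultures were adjusted in saline to 0.5 McFarland, diluted 1:50 in Mueller-Hinton broth (MHB), and inoculated at about 5 × 10^5 CFU/mL. Agents were 2-fold serially diluted in MHB, mixed 1:1 with inoculum, and held at 37 °C for 18 h. MIC was the lowest concentration with no visible turbidity, confirmed at 590 nm.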

[6] = tested on: Pseudomonas aeruginosa; test: Potentiation of cefiderocol-induced antibiotic activity against MDR clinical isolate Pseudomonas aeruginosa PA259 assessed as MIC fold reduction at 8 ug/ml after 18 hrs by microbroth dilution method; settings: dose 8 µg/ml
[7] = tested on: Escherichia coli; test: Potentiation of cefiderocol-induced antibiotic activity against Escherichia coli ATCC 25922 assessed as MIC fold reduction at 8 ug/ml after 18 hrs by microbroth dilution method; assay type: functional; settings: dose 8 µg/ml; procedure, shortened: as §2
[8] = tested on: Acinetobacter baumannii; test: Antibacterial activity against Acinetobacter baumannii ATCC 17978 assessed as reduction in bacterial growth after 18 hrs in presence of cefiderocol by microbroth dilution method; assay type: functional
Procedure, shortened: (§4)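 Checkerboard in Mueller-Hinton broth: cefiderocol 2-fold diluted on one axis, adjuvant 2-fold on the other. Overnight cultures were adjusted to 0.5 McFarland in saline, diluted 1:50 in MHB, and inoculated at about 5 × 10^5 CFU/mL. Incubation was 18 h at 37 °C. Turbidity was read visually and confirmed at 590 nm. FIC index = FIC of antibiotic + FIC of adjuvant; ≤0.5 synergy, >4 antagonism.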

[9] = tested on: Acinetobacter baumannii; test: Potentiation of trimethoprim-induced antibiotic activity against Acinetobacter baumannii ATCC 17978 assessed as MIC fold reduction at 8 ug/ml after 18 hrs by microbroth dilution method; assay type: functional; settings: dose 8 µg/ml
[10] = tested on: Escherichia coli; test: Antibacterial activity against Escherichia coli 94393 assessed as reduction in bacterial growth after 18 hrs in presence of cefiderocol by microbroth dilution method; assay type: functional; procedure, shortened: as §4
[11] = tested on: Pseudomonas aeruginosa; test: Antibacterial activity against MDR clinical isolate Pseudomonas aeruginosa PA88949 assessed as reduction in bacterial growth after 18 hrs in presence of cefiderocol by microbroth dilution method; assay type: functional
Procedure, shortened: (§5)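 Checkerboard in MHB. Cefiderocol was 2-fold serially diluted along one axis and the adjuvant along the other. Inoculum was prepared from 0.5 McFarland saline suspensions diluted 1:50 in MHB, giving about 5 × 10^5 CFU/mL final. Plates ran 18 h at 37 °C, with turbidity confirmed at 590 nm. FIC = combination MIC ÷ MIC alone for each agent, and FIC index = sum of both. Interpretation: ≤0.5 synergy, >0.5–4 additive, >4 antagonism.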

[12] = tested on: Escherichia coli; test: Potentiation of cotrimoxazole-induced antibiotic activity against Escherichia coli ATCC 25922 assessed as MIC fold reduction at 8 ug/ml after 18 hrs by microbroth dilution method; assay type: functional; settings: dose 8 µg/ml; procedure, shortened: as §1
[13] = tested on: Pseudomonas aeruginosa; test: Antibacterial activity against colistin-resistant clinical isolate Pseudomonas aeruginosa PA101243 assessed as reduction in bacterial growth by measuring FIC index after 18 hrs by microbroth dilution method; assay type: functional
Procedure, shortened: (§6)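 Checkerboard in MHB (iron-replete, not iron-depleted CAMHB). Cefiderocol was 2-fold serially diluted along one axis and the adjuvant along the other. Inoculum was 0.5 McFarland diluted 1:50, about 5 × 10^5 CFU/mL final. Incubation was 18 h at 37 °C, with turbidity read visually and confirmed at 590 nm. FIC was the MIC in combination over the MIC alone for each agent, and the FIC index was their sum. Cut-offs were ≤0.5 synergy, >0.5–4 additive, >4 antagonism.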

[14] = tested on: Escherichia coli; test: Antibacterial activity against Escherichia coli 107115 assessed as potentiation of cefiderocol antibacterial activity by measuring FIC after 18 hrs by microbroth dilution method; assay type: functional; procedure, shortened: as §4
[15] = tested on: Pseudomonas aeruginosa; test: Potentiation of moxifloxacin-induced antibiotic activity against Pseudomonas aeruginosa PAO1 assessed as reduction in microbial growth at 8 ug/ml after 18 hrs by microbroth dilution method relative to control; settings: PAO1, 18 h, read-out: GI
[16] = tested on: Klebsiella pneumoniae; test: Antibacterial activity against Klebsiella pneumoniae KP113254 assessed as reduction in bacterial growth after 18 hrs in presence of cefiderocol by microbroth dilution method; assay type: functional; procedure, shortened: as §5
[17] = tested on: Pseudomonas aeruginosa; test: Potentiation of pleuromutilin-induced antibiotic activity against Pseudomonas aeruginosa PAO1 assessed as MIC fold reduction at 8 ug/ml after 18 hrs by microbroth dilution method; assay type: functional; settings: dose 8 µg/ml
[18] = tested on: Acinetobacter baumannii; test: Antibacterial activity against Acinetobacter baumannii LAC-4 assessed as potentiation of cefiderocol antibacterial activity by measuring FIC after 18 hrs by microbroth dilution method; assay type: functional; procedure, shortened: as §4
[19] = tested on: Escherichia coli; test: Antibacterial activity against Escherichia coli 94474 assessed as reduction in bacterial growth after 18 hrs by microbroth dilution method; assay type: functional
Procedure, shortened: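 CLSI microbroth dilution in MHB. Overnight cultures were adjusted to 0.5 McFarland in saline, diluted 1:50, and inoculated at about 5 × 10^5 CFU/mL. Agents were 2-fold serially diluted and incubated 18 h at 37 °C. MIC is the lowest concentration without visible turbidity, confirmed by absorbance at 590 nm. Medium with and without cells served as controls.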

[20] = tested on: Klebsiella pneumoniae; test: Antibacterial activity against Klebsiella pneumoniae KP116381 assessed as reduction in bacterial growth after 18 hrs by microbroth dilution method; assay type: functional; procedure, shortened: as §3
[21] = tested on: Pseudomonas aeruginosa; test: Antibacterial activity against MDR clinical isolate Pseudomonas aeruginosa PA100036 assessed as potentiation of cefiderocol antibacterial activity by measuring FIC index after 18 hrs by microbroth dilution method; assay type: functional; procedure, shortened: as §6
[22] = tested on: Pseudomonas aeruginosa; test: Potentiation of ceftolozane-induced antibiotic activity against Pseudomonas aeruginosa PAO1 assessed as MIC fold reduction at 8 ug/ml after 18 hrs by microbroth dilution method; assay type: functional; settings: dose 8 µg/ml; procedure, shortened: as §1
[23] = tested on: Enterobacter cloacae; test: Antibacterial activity against Enterobacter cloacae 117029 assessed as potentiation of cefiderocol antibacterial activity by measuring FIC after 18 hrs by microbroth dilution method; assay type: functional; procedure, shortened: as §4

In the case of `NC[C@H]1O[C@H](O[C@H]2[C@H](OCCCCc3cn(-c4ccc(NC(=O)c5cc(Cl)ccc5O)cc4)nn3)[C@@H](O[C@H]3O[C@H](CO)[C@@H](O)[C@H](N)[C@H]3O)[C@H](N)C[C@@H]2N)[C@H](N)C[C@@H]1O`, the “fold change (FC)” value [1] is reported as 4, the “fold change (FC)” value [2] is reported as 4 and the “fold change (FC)” value [3] is reported as 4. For the same compound, the “fold change (FC)” value [4] was 4, the MIC [5] was > 128 µg/mL and the “fold change (FC)” value [6] was 32. The “fold change (FC)” value [7] was 4, the MIC [8] was 16 µg/mL and the “fold change (FC)” value [9] was 4. The MIC [10] was 1 µg/mL, the MIC [11] was 0.25 µg/mL and the “fold change (FC)” value [12] was 4. For the same compound, the FIC [13] was 0.125, the FIC [14] was 0.5 and the inhibition of growth at 8 µg/mL [15] was 100%. For the same compound, the MIC [16] was 1 µg/mL, the “fold change (FC)” value [17] was 4 and the FIC [18] was 1. For the same compound, the MIC [19] was > 128 µg/mL, the MIC [20] was > 128 µg/mL and the FIC [21] was 1. The “fold change (FC)” value [22] was 4 and the FIC [23] was 0.5.
